“And” between values parts separate entries of the source, which are not always exact repeats. Equal values may be shown once.
What was measured:
[1] = Minimum tolerated dose is the lethal dose for 10% normal mice for deaths during 21 days; type: ADME, organism-based; settings: mouse, in vivo
Outline: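 Tumor-free male BDF1 mice (18–22 g) received a broad dose range ip in 5% dimethyl sulfoxide-saline on days 1, 5 and 9. Deaths were recorded over 21 days. The LD10 (dose killing 10% of animals) was calculated from a plot of log-dose vs. percent mortality.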

[2] = test system: P388; experiment: (§1) Inhibition of RNA synthesis was measured as the concentration required to cause 50% reduction (in 1h) in 2-[14C]uridine incorporation into acid precipitable material using P388 cells; type: functional, cell-based; settings: Mus musculus, P388, 1 h
[3] = test system: P388; experiment: (§2) Inhibition of DNA synthesis was measured as the concentration required to cause 50% reduction (in 1h) in methyl [3H]thymidine incorporation into acid precipitable material using P388 cells; type: functional, cell-based; settings: Mus musculus
Outline: (§3)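 P388 cells were exposed for 1 h. IC50 (µM) was taken as 50% reduction of methyl-[3H]thymidine (DNA) or 2-[14C]uridine (RNA) incorporation into acid-precipitable material. The ratio is IC50 DNA divided by IC50 RNA.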

[4] = Therapeutic index (MTD/MED) value of the compound; settings: read-out: TI
[5] = IC50 DNA/IC50 RNA ratio of the compound; type: functional; outline: as §3
[6] = test system: Mus musculus; experiment: Antitumor activity against B16 melanoma in terms of percentage increase in life span in mice at an optimal dose of 1200 ug/kg administered ip; type: functional
[7] = test system: Mus musculus; experiment: In vivo antitumor activity was determined against P388 leukemia mice as number of mice survived after administration of 1200 ug/Kg dose of compound; Value represented as no of survivors/ treated = 0/8; type: functional
[8] = species on record: Mus musculus; experiment: Dose providing an increase in the life span of 45% over control in P388 tumor bearing mice; type: functional; settings: read-out: MED
Outline: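 MED is the ip dose in mg/kg, given on days 1, 5 and 9 starting 1 day after implantation, that gives a 45% increase in life span over control in P388-bearing mice. It was derived from plotted log-dose response data.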

[9] = species on record: Rattus norvegicus; experiment: Compound tested for adrenochrome formation in rat hepatic mycrosomal incubation; type: functional
Outline: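 Adrenochrome assay for superoxide: epinephrine in 0.01 N HCl plus 300 µg of phenobarbital-induced rat liver microsomes at 37 °C. NADPH 0.4 mM was added to the sample side 1 min later, and the rate was read at 480 nm (ε 4.02 mM−1 cm−1). Drugs were at ≤100 µM, made in 150 mM KCl–50 mM Tris, pH 7.4. Percent stimulation is over basal rate, in triplicate.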

[10] = species on record: Rattus norvegicus; experiment: Compound tested for NADPH oxidation in rat hepatic mycrosomal incubation; type: functional
Outline: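 Phenobarbital-induced male Sprague-Dawley rat liver microsomes were placed in both cuvettes, without epinephrine. NADPH 0.4 mM was added to the sample side only, and absorbance was read at 340 nm. Percent stimulation = (drug rate − basal)/basal × 100. Values are the average ± standard errors of triplicates.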

[11] = test system: Mus musculus; experiment: Antitumor activity against P388 leukemia cells in terms of median survival time of mice at an optimal dose of 1200 ug/kg administered ip; type: functional
[12] = test system: Mus musculus; experiment: Antitumor activity against B16 melanoma in terms of median survival time of mice at an optimal dose of 1200 ug/kg administered ip; type: functional
[13] = test system: Mus musculus; experiment: Antitumor activity against P388 leukemia cells in terms of percentage increase in life span in mice at an optimal dose of 1200 ug/kg administered ip; type: functional
[14] = test system: Mus musculus; experiment: In vivo antitumor activity was determined against B16 melanoma mice as number of mice survived after administration of 1200 ug/Kg dose of compound; Value represented as no of survivors/ treated = 1/9; type: functional
[15] = test system: CCRF-CEM; experiment: Inhibitory dose required for the inhibition of human lymphoblastic leukemia cells(CCRF-CEM); type: functional; settings: read-out: ID50 (the source's name)
[16] = test system: Mus musculus; experiment: Antitumor activity against P388 leukemia cells in terms of median survival time of mice at an optimal dose of 300 ug/kg administered ip; type: functional
[17] = species on record: Mus musculus; experiment: Antitumor activity against B16 melanoma in terms of percentage increase in life span in mice after 65 days; type: functional
[18] = test system: Mus musculus; experiment: In vivo antitumor activity was determined against P388 leukemia mice as number of mice survived after administration of 300 ug/Kg dose of compound; Value represented as no of survivors/ treated = 0/8; type: functional
[19] = test system: Mus musculus; experiment: In vivo antitumor activity was determined against B16 melanoma mice as number of mice survived after administration of 250 ug/Kg dose of compound; Value represented as no of survivors/ treated = 2/9; type: functional
[20] = test system: P388; experiment: as §2; type: functional; settings: Mus musculus, read-out: ID50 (the source's name); outline: as §3
[21] = test system: Mus musculus; experiment: Antitumor activity against P388 leukemia cells in terms of percentage increase in life span in mice at an optimal dose of 300 ug/kg administered ip; type: functional
[22] = test system: Mus musculus; experiment: Antitumor activity against B16 melanoma in terms of median survival time of mice at an optimal dose of 250 ug/kg administered ip; type: functional
[23] = test system: P388; experiment: as §1; type: functional; settings: Mus musculus, P388, 1 h; read-out: ID50 (the source's name)
[24] = Therapeutic index ([…]) value of the compound; settings: read-out: TI
Outline: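 MED is the dose giving a 45% increase in life span over control in male BDF1 mice implanted ip with 10^6 P388 cells and treated ip on days 1, 5 and 9. MTD is the 21-day LD10 in tumor-free male BDF1 mice (18–22 g), dosed ip on the same days. Both values come from plotted log-dose response data.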

## Cc1c2oc3c(C)c4oc(-c5ccccc5)nc4c(C(=O)N[C@@H]4C(=O)N[C@H](C(C)C)C(=O)N5CCC[C@H]5C(=O)N(C)CC(=O)N(C)[C@@H](C(C)C)C(=O)O[C@@H]4C)c3nc-2c(C(=O)N[C@@H]2C(=O)N[C@H](C(C)C)C(=O)N3CCC[C@H]3C(=O)N(C)CC(=O)N(C)[C@@H](C(C)C)C(=O)O[C@@H]2C)cc1=O
[1]
  MTD at 504 h: 2 mg/kg
[2]
  IC50: 3200 nM
[3]
  IC50: 5700 nM
[4]
  selectivity ratio: 10

## Cc1c2oc3c(C)c4oc(-c5ccccc5)nc4c(C(=O)N[C@@H]4C(=O)N[C@H](C(C)C)C(=O)N5CCC[C@H]5C(=O)N(C)CC(=O)N(C)[C@@H](C(C)C)C(=O)O[C@@H]4C)c3nc-2c(C(=O)N[C@@H]2C(=O)N[C@H](C(C)C)C(=O)N3CCC[C@H]3C(=O)N(C)CC(=O)N(C)[C@@H](C(C)C)C(=O)O[C@@H]2C)c(N)c1=O
[1]
  MTD at 504 h: 1.8 mg/kg
[2]
  IC50: 70 nM
[3]
  IC50: 800 nM
[4]
  selectivity ratio: 60

## Cc1c2oc3c(C)c(O)c(N)c(C(=O)N[C@H]4C(=O)N[C@@H](C(C)C)C(=O)N5CCC[C@H]5C(=O)N(C)CC(=O)N(C)[C@H](C(C)C)C(=O)O[C@H]4C)c3nc-2c(C(=O)N[C@@H]2C(=O)N[C@H](C(C)C)C(=O)N3CCC[C@@H]3C(=O)N(C)CC(=O)N(C)[C@@H](C(C)C)C(=O)O[C@@H]2C)c(N)c1=O
[5]
  Ratio: 0.97

## Cc1c2oc3c(C)c4oc(-c5ccccc5)nc4c(C(=O)N[C@H]4C(=O)N[C@@H](C(C)C)C(=O)N5CCC[C@H]5C(=O)N(C)CC(=O)N(C)[C@H](C(C)C)C(=O)O[C@H]4C)c3nc-2c(C(=O)N[C@@H]2C(=O)N[C@H](C(C)C)C(=O)N3CCC[C@@H]3C(=O)N(C)CC(=O)N(C)[C@@H](C(C)C)C(=O)O[C@@H]2C)c(N)c1=O
[5]
  Ratio: 11.4

## Cc1c2oc3c(C)c(O)c(N)c(C(=O)N[C@@H]4C(=O)N[C@H](C(C)C)C(=O)N5CCC[C@H]5C(=O)N(C)CC(=O)N(C)[C@@H](C(C)C)C(=O)O[C@@H]4C)c3nc-2c(C(=O)N[C@@H]2C(=O)N[C@H](C(C)C)C(=O)N3CCC[C@H]3C(=O)N(C)CC(=O)N(C)[C@@H](C(C)C)C(=O)O[C@@H]2C)cc1=O
[6]
  ILS at 1.2 mg/kg: 52%
[7]
  Survivors: 0
[8]
  minimal effective dose: 0.275 mg/kg
[9]
  adrenochrome formation: 7.29 nM min-1 (mg of protein)-1
[10]
  NADPH oxidation: 29.9 nM min-1 (mg of protein)-1
[11]
  MST: 26 days
[12]
  MST: 44 days
[13]
  ILS at 1.2 mg/kg: 136%
[14]
  Survivors: 1
[15]
  IC50: 1000 nM

## Cc1c2oc3c(C)ccc(C(=O)N[C@@H]4C(=O)N[C@H](C(C)C)C(=O)N5CCC[C@H]5C(=O)NCC(=O)N[C@@H](C(C)C)C(=O)O[C@@H]4C)c3nc-2c(C(=O)N[C@@H]2C(=O)N[C@H](C(C)C)C(=O)N3CCC[C@H]3C(=O)NCC(=O)N[C@@H](C(C)C)C(=O)O[C@@H]2C)c(N)c1=O [ACTINOMYCITIN]
[16]
  MST: 26 days
[17]
  ILS: 48%
[18]
  Survivors: 0
[1]
  MTD at 504 h: 0.25 mg/kg
[8]
  minimal effective dose: 0.0625 mg/kg
[19]
  Survivors: 2
[9]
  adrenochrome formation: 2.11 nM min-1 (mg of protein)-1 and 2.29 nM min-1 (mg of protein)-1
[20]
  IC50: 1.12 nM
[10]
  NADPH oxidation: 9.11 nM min-1 (mg of protein)-1 and 10.01 nM min-1 (mg of protein)-1
[21]
  ILS at 0.3 mg/kg: 136%
[22]
  MST: 43 range
[23]
  IC50: 0.05 nM
[24]
  selectivity ratio: 4
[15]
  IC50: 50 nM

## Cc1c2oc3c(C)c(O)c(N)c(C(=O)N[C@H]4C(=O)N[C@@H](C(C)C)C(=O)N5CCC[C@H]5C(=O)N(C)CC(=O)N(C)[C@H](C(C)C)C(=O)O[C@H]4C)c3nc-2c(C(=O)N[C@@H]2C(=O)N[C@H](C(C)C)C(=O)N3CCC[C@@H]3C(=O)N(C)CC(=O)N(C)[C@@H](C(C)C)C(=O)O[C@@H]2C)cc1=O
[5]
  Ratio: 1

Source: ChEMBL document CHEMBL1123113, “"Reverse" and "symmetrical" analogues of actinomycin D: metabolic activation and in vitro and in vivo tumor growth inhibitory activities” (J Med Chem, 1985)
